Results taken from ChEMBL document CHEMBL1125183, “3-Hydroxy-3-methylglutaryl-coenzyme a reductase inhibitors. 7. Modification of the hexahydronaphthalene moiety of simvastatin: 5-oxygenated and 5-oxa derivatives” (J Med Chem, 1991).

Columns and labels:
Canis familiaris [1] = test: Inhibition of cholesterol synthesis in cholestyramine-primed dogs at 4 mg/kg per day dose in Dog-3:; type: functional, Canis lupus familiaris
Summary of the method: (§1)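 Male beagles were fed a low-cholesterol semisynthetic diet once daily, with 12 g cholestyramine per day in the diet. Pretreatment plasma cholesterol was established, then one dog per compound received 4 mg/kg mixed into the diet for 21 days and was then crossed over to the lovastatin control at the same dose for 2-3 weeks. Jugular blood was taken twice weekly. Plasma cholesterol was measured colorimetrically (Liebermann-Burchard) after extraction and saponification and reported as % change from the resin-treated state.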

Canis familiaris [2] = test: Inhibition of cholesterol synthesis in cholestyramine-primed dogs at 4 mg/kg per day dose in Dog-2; type: functional, Canis lupus familiaris; summary of the method: as §1
Canis familiaris [3] = test: Inhibition of cholesterol synthesis in cholestyramine-primed dogs at 4 mg/kg per day dose in Dog-1; type: functional, Canis lupus familiaris; summary of the method: as §1
[4] = Relative potency with respect to compactin; type: ADME
[5] = molecular target: T1, 3-hydroxy-3-methylglutaryl-coenzyme A reductase (Rattus norvegicus, UniProt P51639); test: In vitro ability to inhibit solubilized, partially purified, rat liver HMG-CoA reductase
T1 sequence (P51639 whole entry): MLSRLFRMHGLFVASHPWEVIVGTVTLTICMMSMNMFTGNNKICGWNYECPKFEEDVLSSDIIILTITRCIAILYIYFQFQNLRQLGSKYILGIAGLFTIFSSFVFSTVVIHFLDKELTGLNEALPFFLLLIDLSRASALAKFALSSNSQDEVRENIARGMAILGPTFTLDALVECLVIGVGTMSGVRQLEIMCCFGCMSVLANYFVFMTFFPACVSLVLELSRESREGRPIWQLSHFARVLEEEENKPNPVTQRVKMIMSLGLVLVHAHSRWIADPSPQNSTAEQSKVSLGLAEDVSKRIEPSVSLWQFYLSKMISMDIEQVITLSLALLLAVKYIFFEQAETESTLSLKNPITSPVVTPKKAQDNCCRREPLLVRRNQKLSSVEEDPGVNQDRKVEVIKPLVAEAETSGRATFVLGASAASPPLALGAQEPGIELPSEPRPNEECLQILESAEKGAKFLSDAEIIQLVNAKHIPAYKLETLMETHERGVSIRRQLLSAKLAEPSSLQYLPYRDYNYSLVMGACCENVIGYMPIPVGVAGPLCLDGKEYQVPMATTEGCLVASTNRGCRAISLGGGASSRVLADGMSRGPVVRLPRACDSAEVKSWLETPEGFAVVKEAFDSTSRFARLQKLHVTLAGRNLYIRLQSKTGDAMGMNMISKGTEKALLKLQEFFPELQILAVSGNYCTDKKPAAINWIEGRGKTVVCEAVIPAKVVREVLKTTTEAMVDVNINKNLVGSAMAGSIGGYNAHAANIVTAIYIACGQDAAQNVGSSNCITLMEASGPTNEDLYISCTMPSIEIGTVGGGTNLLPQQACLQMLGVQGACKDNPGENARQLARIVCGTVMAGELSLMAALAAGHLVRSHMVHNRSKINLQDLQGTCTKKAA
Summary of the method: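 Enzyme tested as the sodium salt of the dihydroxy carboxylate form, against solubilized, partially purified rat liver HMG-CoA reductase. Conditions follow a procedure the paper cites from earlier work.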

Rattus norvegicus = species: Rattus norvegicus; test: The compound was evaluated for acute inhibition of cholesterol synthesis in rat; percent change of [14C]cholesterol; type: functional
Summary of the method: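 Rats received a single oral dose of 0.45 mg/kg. Synthesis of cholesterol from [14C]acetate was measured at a fixed time after dosing and reported as % change in [14C]cholesterol.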

Canis familiaris [6] = test: Inhibition of cholesterol synthesis in cholestyramine-primed dogs at 4 mg/kg per day dose in Dog 1; type: functional, Canis lupus familiaris; summary of the method: as §1
Canis familiaris [7] = test: Inhibition of cholesterol synthesis in cholestyramine-primed dogs at 4 mg/kg per day dose in Dog-3; type: functional, Canis lupus familiaris; summary of the method: as §1
Canis familiaris [8] = test: Inhibition of cholesterol synthesis in cholestyramine-primed dogs at 4 mg/kg per day dose in Dog 2; type: functional, Canis lupus familiaris; summary of the method: as §1

Relative potency [4]	IC50 [5]	Compound	Change (Rattus norvegicus)	further results
63	0.059 µM	CCC(C)(C)C(=O)O[C@H]1C[C@H](C)C(=O)[C@@H]2CC[C@H](C)[C@H](CC[C@@H]3C[C@@H](O)CC(=O)O3)C12 (some centres not stated)	-68%	–
11.1	0.269 µM	CCC(C)(C)C(=O)O[C@H]1C[C@H](C)[C@H](O)[C@@H]2CC[C@H](C)[C@H](CC[C@@H]3C[C@@H](O)CC(=O)O3)C12 (some centres not stated)	–	–
73	0.0408 µM	CCC(C)(C)C(=O)O[C@H]1C[C@@H](C)[C@@H](O)[C@@H]2CC[C@H](C)[C@H](CC[C@@H]3C[C@@H](O)CC(=O)O3)C12 (some centres not stated)	-37%	Change (Canis familiaris [7]): 19%
138	0.013 µM	CCC(C)(C)C(=O)O[C@H]1C[C@@H](C)CC2CC[C@H](C)[C@H](CC[C@@H]3C[C@@H](O)CC(=O)O3)C21 (some centres not stated)	–	–
61	0.0486 µM	CCC(C)(C)C(=O)O[C@H]1C[C@H](C)[C@@H](O)[C@@H]2CC[C@H](C)[C@H](CC[C@@H]3C[C@@H](O)CC(=O)O3)C12 (some centres not stated)	-54%	Change (Canis familiaris [8]): 34%
125	0.034 µM	CCC(C)(C)C(=O)O[C@H]1C[C@@H](C)C(=O)[C@@H]2CC[C@H](C)[C@H](CC[C@@H]3C[C@@H](O)CC(=O)O3)C12 (some centres not stated)	-56%	–

More lines, now with the values behind:

Compound	Relative potency [4]	IC50 [5]	Change (Rattus norvegicus)	further results
CC[C@H](C)C(=O)O[C@H]1C[C@@H](C)C=C2C=C[C@H](C)[C@H](CC[C@@H]3C[C@@H](O)CC(=O)O3)C21 (some centres not stated)	–	–	–	Change (Canis familiaris [1]): 25%; Change (Canis familiaris [2]): 38%; Change (Canis familiaris [3]): 25%
CCC(C)(C)C(=O)O[C@H]1CC(C)(C)O[C@@H]2CC[C@H](C)[C@H](CC[C@@H]3C[C@@H](O)CC(=O)O3)C12 (some centres not stated)	70	0.035 µM	-67%	Change (Canis familiaris [6]): 20%
CCC(C)(C)C(=O)O[C@@H](C[C@@H](C)CO)C1[C@H](O)CC[C@H](C)[C@@H]1CC[C@@H]1C[C@@H](O)CC(=O)O1 (some centres not stated)	0.5	2.8 µM	–	–
CCC(C)(C)C(=O)O[C@H]1C[C@@H](C)[C@@H](OC(=O)NCc2ccccc2)[C@@H]2CC[C@H](C)[C@H](CC[C@@H]3C[C@@H](O)CC(=O)O3)C12 (some centres not stated)	360	0.005 µM	-27%	–
CCC(C)(C)C(=O)O[C@H]1C[C@@H](C)[C@@H](OC(=O)N(Cc2ccccc2)Cc2ccccc2)[C@@H]2CC[C@H](C)[C@H](CC[C@@H]3C[C@@H](O)CC(=O)O3)C12 (some centres not stated)	94	0.016 µM	-4%	–
C=C(C)C[C@H](OC(=O)C(C)(C)CC)C1[C@H](O)CC[C@H](C)[C@@H]1CC[C@@H]1C[C@@H](O)CC(=O)O1 (some centres not stated)	0.9	1.7 µM	–	–
CCC(C)(C)C(=O)O[C@H]1C[C@@H](C)[C@@H](OP(=O)(c2ccccc2)c2ccccc2)[C@@H]2CC[C@H](C)[C@H](CC[C@@H]3C[C@@H](O)CC(=O)O3)C12 (some centres not stated)	300	0.006 µM	-27%	–
CCC(C)(C)C(=O)O[C@H]1C[C@@H](C)[C@@H](OCCc2ccccc2)[C@@H]2CC[C@H](C)[C@H](CC[C@@H]3C[C@@H](O)CC(=O)O3)C12 (some centres not stated)	300	0.006 µM	-39%	–
CCC(C)(C)C(=O)O[C@H]1C[C@@](C)(CSc2ccccc2)O[C@@H]2CC[C@H](C)[C@H](CC[C@@H]3C[C@@H](O)CC(=O)O3)C12 (some centres not stated)	258	0.0066 µM	-34%	–
CCC(C)(C)C(=O)O[C@H]1C[C@](C)(CSc2ccccc2)O[C@@H]2CC[C@H](C)[C@H](CC[C@@H]3C[C@@H](O)CC(=O)O3)C12 (some centres not stated)	280	0.006 µM	0%	–
